What was measured:
CHIP = target: T1, CHIP (Homo sapiens, UniProt Q9UNE7); assay: FP binding of C-terminal Hsp70/90 tracers to CHIP; conditions: pH 7.4, full-length CHIP
T1 sequence (Q9UNE7 1-303): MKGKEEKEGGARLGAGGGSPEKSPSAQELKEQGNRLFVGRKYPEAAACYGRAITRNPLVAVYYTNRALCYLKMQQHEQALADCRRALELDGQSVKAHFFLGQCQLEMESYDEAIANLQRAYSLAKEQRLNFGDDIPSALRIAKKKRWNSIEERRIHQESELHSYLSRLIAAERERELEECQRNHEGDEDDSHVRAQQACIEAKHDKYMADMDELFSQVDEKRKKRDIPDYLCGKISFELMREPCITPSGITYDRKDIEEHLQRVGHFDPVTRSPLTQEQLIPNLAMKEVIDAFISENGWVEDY

FKBP51 = target: T2, FKBP51 (Homo sapiens, UniProt Q13451); assay: FP binding of C-terminal Hsp70/90 tracers to FKBP51; conditions: pH 7.4, full-length FKBP51
T2 sequence (Q13451 1-457): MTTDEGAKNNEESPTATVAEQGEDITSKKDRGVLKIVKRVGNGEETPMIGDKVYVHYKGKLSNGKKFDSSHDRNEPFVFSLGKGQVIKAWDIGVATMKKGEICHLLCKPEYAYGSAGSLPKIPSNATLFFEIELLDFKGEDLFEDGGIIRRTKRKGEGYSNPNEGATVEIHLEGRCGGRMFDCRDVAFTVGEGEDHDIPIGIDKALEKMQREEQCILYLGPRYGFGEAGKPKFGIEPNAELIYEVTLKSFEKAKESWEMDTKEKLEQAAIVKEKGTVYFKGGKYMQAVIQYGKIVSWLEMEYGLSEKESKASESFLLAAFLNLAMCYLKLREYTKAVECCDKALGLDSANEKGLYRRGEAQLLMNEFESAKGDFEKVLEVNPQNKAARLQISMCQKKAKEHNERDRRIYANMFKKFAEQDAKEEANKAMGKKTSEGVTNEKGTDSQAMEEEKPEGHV

FKBP52 = target: T3, FKBP52 (Homo sapiens, UniProt Q02790); assay: FP binding of C-terminal Hsp70/90 tracers to FKBP52; conditions: pH 7.4, full-length FKBP52
T3 sequence (Q02790 1-459): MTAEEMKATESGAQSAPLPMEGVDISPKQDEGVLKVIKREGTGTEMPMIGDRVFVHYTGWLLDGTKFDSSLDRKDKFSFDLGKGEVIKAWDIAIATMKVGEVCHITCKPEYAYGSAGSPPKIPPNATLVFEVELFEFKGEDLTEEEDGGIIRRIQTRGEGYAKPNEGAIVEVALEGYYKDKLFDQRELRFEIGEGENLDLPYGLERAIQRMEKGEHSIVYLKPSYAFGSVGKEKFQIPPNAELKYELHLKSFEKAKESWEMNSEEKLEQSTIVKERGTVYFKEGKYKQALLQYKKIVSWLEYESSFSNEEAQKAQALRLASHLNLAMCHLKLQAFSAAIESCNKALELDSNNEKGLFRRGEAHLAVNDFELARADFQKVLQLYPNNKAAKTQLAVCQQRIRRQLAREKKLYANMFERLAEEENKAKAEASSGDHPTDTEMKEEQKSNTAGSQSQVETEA
Outline: (§1)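 Full-length human protein, made in E. coli BL21(DE3) and Ni-NTA purified (DnaJC7 kept its His-tag; Hop and FKBP52 were TEV-cleaved and gel-filtered). Twofold dilutions (0–125 μM final) with 20 nM N-terminal 5-Fam-aminohexanoyl C-terminal Hsp70/90 peptide in 50 mM HEPES, 75 mM NaCl, 0.001% Triton X-100, pH 7.4. 30 min at RT, dark. FP (ex 485/em 530 nm) isotherms. ≥2 runs in triplicate, mean ± SEM.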

DnaJC7 = target: T4, DnaJC7 (Homo sapiens, UniProt Q99615); assay: FP binding of C-terminal Hsp70/90 tracers to DnaJC7; conditions: pH 7.4, full-length DnaJC7
T4 sequence (Q99615 1-494): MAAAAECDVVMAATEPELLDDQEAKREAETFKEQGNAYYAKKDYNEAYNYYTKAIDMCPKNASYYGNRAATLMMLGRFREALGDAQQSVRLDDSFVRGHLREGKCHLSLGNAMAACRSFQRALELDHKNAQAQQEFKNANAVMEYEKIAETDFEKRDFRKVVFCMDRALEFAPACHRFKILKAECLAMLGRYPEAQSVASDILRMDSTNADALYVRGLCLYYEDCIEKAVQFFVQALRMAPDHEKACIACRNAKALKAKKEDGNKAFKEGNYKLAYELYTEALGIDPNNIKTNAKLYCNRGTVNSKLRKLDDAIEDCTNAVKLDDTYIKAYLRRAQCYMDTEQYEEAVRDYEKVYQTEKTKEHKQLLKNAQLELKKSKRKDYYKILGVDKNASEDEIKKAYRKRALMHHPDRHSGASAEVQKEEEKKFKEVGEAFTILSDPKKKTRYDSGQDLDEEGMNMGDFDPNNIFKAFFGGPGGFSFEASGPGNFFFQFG
Outline: as §1

Hop = Hop (Homo sapiens, UniProt P31948); assay: FP binding of C-terminal Hsp70/90 tracers to Hop
Outline: as §1

Chain of Hop (P31948 whole entry): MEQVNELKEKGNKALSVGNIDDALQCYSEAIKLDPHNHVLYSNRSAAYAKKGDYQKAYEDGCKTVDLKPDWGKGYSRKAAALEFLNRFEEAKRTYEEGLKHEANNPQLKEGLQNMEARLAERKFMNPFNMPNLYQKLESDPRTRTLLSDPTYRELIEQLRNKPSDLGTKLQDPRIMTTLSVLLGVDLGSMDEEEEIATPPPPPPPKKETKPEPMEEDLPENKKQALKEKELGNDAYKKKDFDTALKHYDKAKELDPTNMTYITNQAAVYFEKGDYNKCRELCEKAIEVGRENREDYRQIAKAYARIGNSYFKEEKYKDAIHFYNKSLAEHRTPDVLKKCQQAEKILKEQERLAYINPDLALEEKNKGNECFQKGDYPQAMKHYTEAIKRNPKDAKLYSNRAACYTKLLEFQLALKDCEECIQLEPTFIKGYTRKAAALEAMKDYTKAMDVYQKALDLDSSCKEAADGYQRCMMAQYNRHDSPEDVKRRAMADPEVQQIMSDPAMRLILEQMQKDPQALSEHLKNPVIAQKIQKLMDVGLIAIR

Substance | decrease in affinity versus wt tracer (CHIP) | binding to FKBP51 (in words) (FKBP51) | binding to FKBP52 (in words) (FKBP52) | binding to DnaJC7 (in words) (DnaJC7) | enhanced binding versus wt tracer (Hop; pH 7.4, pseudophosphorylated tracer) | binding to CHIP (in words) (CHIP) | binding to Hop (in words) (Hop; pH 7.4, full-length Hop)
Fam-DDTERMEEVD | more than 8 fold | unaffected | unaffected | unaffected | ~ 2 fold |  | 
Fam-DVEEM |  | no affinity | no affinity | no affinity |  | no affinity | no affinity
